Reference: ChEMBL document CHEMBL1275591, “Cellular pharmacodynamics of the novel biaryloxazolidinone radezolid: studies with infected phagocytic and nonphagocytic cells, using Staphylococcus aureus, Staphylococcus epidermidis, Listeria monocytogenes, and Legionella pneumophila” (Antimicrob Agents Chemother, 2010)
In brackets after ≈: the same amount, converted by molar mass.

Assays:
Staphylococcus aureus [1] = test: Antimicrobial activity against Linezolid resistant hospital acquired methicillin-resistant Staphylococcus aureus SA238L after 24 hrs; type: functional
Staphylococcus aureus [2] = test: Antimicrobial activity against linezolid-susceptible Staphylococcus aureus ATCC 33591 infected in THP1 cells after 24 hrs; type: functional, organism-based; conditions: ATCC 33591, THP-1, 24 h
Method in brief: (§1)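 Bacteria were phagocytosed by human THP-1 macrophage-like cells, then exposed to a range of drug concentrations for a fixed time: 24 h for S. aureus, S. epidermidis and L. monocytogenes, 48 h for L. pneumophila. Change in CFU versus the initial inoculum was fitted with a sigmoidal curve to give Emin, Emax (relative maximal efficacy), EC50 and static concentration (Cs).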

Staphylococcus aureus [3] = test: Bacteriostatic activity against linezolid-susceptible Staphylococcus aureus SA040 infected in THP1 cells after 24 hrs; type: functional, THP-1
Method in brief: (§2)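 Human THP-1 myelomonocytic (macrophage-like) cells infected with S. aureus, then exposed 24 h to a range of antibiotic concentrations. CFU change was measured against the initial inoculum. A sigmoidal dose-response curve was fitted to give Emin, Emax and EC50, and the apparent static concentration (Cs) was taken from the fit.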

Legionella pneumophila [4] = test: Bacteriostatic activity against Legionella pneumophila ATCC 33153 infected in THP1 cells after 48hrs; type: functional, THP-1; method in brief: as §1
Staphylococcus aureus [5] = test: Bacteriostatic activity against linezolid-susceptible Staphylococcus aureus SA238 infected in THP1 cells after 24 hrs; type: functional, THP-1; method in brief: as §2
Staphylococcus aureus [6] = test: Antimicrobial activity against linezolid-susceptible Staphylococcus aureus SA238 infected in THP1 cells at pH 7.4 after 24 hrs; type: functional, organism-based; conditions: SA238, THP-1, 24 h
Staphylococcus aureus [7] = test: Antimicrobial activity against hospital acquired methicillin-resistant, vancomycin resistant Staphylococcus aureus VRS2 after 24 hrs; type: functional; conditions: VRS2, 24 h
Staphylococcus aureus [8] = test: Antimicrobial activity against Staphylococcus aureus infected in THP1 cells after 24 hrs; type: functional, organism-based; conditions: THP-1, 24 h; method in brief: as §1
Staphylococcus aureus [9] = test: Bacteriostatic activity against linezolid-susceptible Staphylococcus aureus ATCC 33591 infected in THP1 cells after 24 hrs; type: functional, THP-1; method in brief: as §2
Staphylococcus aureus [10] = test: Antimicrobial activity against linezolid-susceptible Staphylococcus aureus SA238 infected in THP1 cells assessed as log reduction in bacterial count after 24 hrs; type: functional, THP-1; method in brief: as §1
Staphylococcus aureus [11] = test: Antimicrobial activity against linezolid-susceptible Staphylococcus aureus NRS18 infected in THP1 cells assessed as log reduction in bacterial count after 24 hrs; type: functional, THP-1; method in brief: as §1
Staphylococcus aureus [12] = test: Bacteriostatic activity against linezolid-susceptible Staphylococcus aureus SA238 infected in THP1 cells at pH 5.5 after 24 hrs; type: functional, THP-1
Listeria monocytogenes [13] = test: Bacteriostatic activity against Listeria monocytogenes EGD infected in THP1 cells after 24 hrs; type: functional, THP-1; method in brief: as §1
Staphylococcus aureus [14] = test: Bacteriostatic activity against linezolid-susceptible Staphylococcus aureus NRS384 infected in THP1 cells after 24 hrs; type: functional, THP-1; method in brief: as §2
Staphylococcus aureus [15] = test: Antimicrobial activity against linezolid-susceptible Staphylococcus aureus NRS384 infected in THP1 cells assessed as log reduction in bacterial count after 24 hrs; type: functional, THP-1; method in brief: as §1
Listeria monocytogenes [16] = test: Antimicrobial activity against Listeria monocytogenes infected in THP1 cells after 24 hrs; type: functional, organism-based; conditions: THP-1, 24 h; method in brief: as §1
Staphylococcus aureus [17] = test: Antimicrobial activity against linezolid-susceptible Staphylococcus aureus SA040 infected in THP1 cells assessed as log reduction in bacterial count after 24 hrs; type: functional, THP-1; method in brief: as §1
Staphylococcus aureus [18] = test: Bacteriostatic activity against linezolid-susceptible Staphylococcus aureus SA238 infected in THP1 cells at pH 7.4 after 24 hrs; type: functional, THP-1
[19] = test system: Staphylococcus epidermidis; test: Bacteriostatic activity against Staphylococcus epidermidis infected in THP1 cells after 24 hrs; type: functional, THP-1; method in brief: as §1
Staphylococcus aureus [20] = test: Antimicrobial activity against linezolid-susceptible Staphylococcus aureus SA238 after 24 hrs; type: functional, organism-based; conditions: SA238, 24 h
Staphylococcus aureus [21] = test: Bacteriostatic activity against linezolid-susceptible Staphylococcus aureus NRS18 infected in THP1 cells after 24 hrs; type: functional, THP-1; method in brief: as §2
Staphylococcus aureus [22] = test: Bacteriostatic activity against linezolid-resistant Staphylococcus aureus SA238L infected in THP1 cells after 24 hrs; type: functional, THP-1; method in brief: as §2
Staphylococcus aureus [23] = test: Antimicrobial activity against linezolid-susceptible Staphylococcus aureus ATCC 25923 infected in THP1 cells assessed as log reduction in bacterial count after 24 hrs; type: functional, THP-1; method in brief: as §1
Staphylococcus aureus [24] = test: Antimicrobial activity against linezolid-resistant Staphylococcus aureus SA238L infected in THP1 cells assessed as log reduction in bacterial count after 24 hrs; type: functional, THP-1; method in brief: as §1
[25] = test system: Staphylococcus epidermidis; test: Antimicrobial activity against Staphylococcus epidermidis SA362 after 24 hrs; type: functional; conditions: SA362, 24 h
Staphylococcus aureus [26] = test: Antimicrobial activity against linezolid-resistant Staphylococcus aureus SA040L infected in THP1 cells after 24 hrs; type: functional, organism-based; conditions: THP-1, 24 h; method in brief: as §1
Staphylococcus aureus [27] = test: Antimicrobial activity against linezolid-susceptible Staphylococcus aureus ATCC 25923 infected in THP1 cells after 24 hrs; type: functional, organism-based; conditions: ATCC 25923, THP-1, 24 h; method in brief: as §1
Listeria monocytogenes [28] = test: Antimicrobial activity against Listeria monocytogenes EGD after 24 hrs; type: functional
Staphylococcus aureus [29] = test: Antimicrobial activity against linezolid-susceptible Staphylococcus aureus SA238 infected in THP1 cells after 24 hrs; type: functional, organism-based; conditions: SA238, THP-1, 24 h; method in brief: as §1
Staphylococcus aureus [30] = test: Bacteriostatic activity against Staphylococcus aureus infected in THP1 cells after 24 hrs; type: functional, THP-1; method in brief: as §1
Staphylococcus aureus [31] = test: Antimicrobial activity against linezolid-resistant Staphylococcus aureus SA040L infected in THP1 cells assessed as log reduction in bacterial count after 24 hrs; type: functional, THP-1; method in brief: as §1
Legionella pneumophila [32] = test: Antimicrobial activity against Legionella pneumophila ATCC 33153 infected in THP1 cells after 48hrs; type: functional, organism-based; conditions: ATCC 33153, THP-1, 48 h; method in brief: as §1
Staphylococcus aureus [33] = test: Bacteriostatic activity against linezolid-resistant Staphylococcus aureus SA040L infected in THP1 cells after 24 hrs; type: functional, THP-1; method in brief: as §2
Staphylococcus aureus [34] = test: Antimicrobial activity against hospital acquired methicillin-resistant, vancomycin resistant Staphylococcus aureus VRS1 after 24 hrs; type: functional; conditions: VRS1, 24 h
Staphylococcus aureus [35] = test: Antimicrobial activity against linezolid-susceptible Staphylococcus aureus SA040 infected in THP1 cells after 24 hrs; type: functional, organism-based; conditions: SA040, THP-1, 24 h; method in brief: as §1
Staphylococcus aureus [36] = test: Antimicrobial activity against hospital acquired methicillin-resistant Staphylococcus aureus ATCC 33591 after 24 hrs; type: functional; conditions: ATCC 33591, 24 h
Staphylococcus aureus [37] = test: Bacteriostatic activity against linezolid-susceptible Staphylococcus aureus SA238 after 24 hrs; type: functional
Method in brief: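 Extracellular concentration-response in Mueller-Hinton broth over 24 h. Change in CFU was fitted to a sigmoidal function, and the apparent static concentration (Cs) was derived from the fit.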

Staphylococcus aureus [38] = test: Antimicrobial activity against linezolid-susceptible Staphylococcus aureus SA238 infected in THP-1 cells at pH 5.5 after 24 hrs; type: functional, organism-based; conditions: SA238, THP-1, 24 h
Legionella pneumophila [39] = test: Antimicrobial activity against Legionella pneumophila ATCC 33153 after 48 hrs; type: functional; conditions: ATCC 33153, 48 h
Staphylococcus aureus [40] = test: Antimicrobial activity against linezolid-susceptible Staphylococcus aureus ATCC 33591 infected in THP1 cells assessed as log reduction in bacterial count after 24 hrs; type: functional, THP-1; method in brief: as §1
[41] = test system: Staphylococcus epidermidis; test: Antimicrobial activity against Staphylococcus epidermidis infected in THP1 cells after 24 hrs; type: functional, organism-based; conditions: THP-1, 24 h; method in brief: as §1
Staphylococcus aureus [42] = test: Antimicrobial activity against linezolid-resistant Staphylococcus aureus SA238L infected in THP1 cells after 24 hrs; type: functional, organism-based; conditions: THP-1, 24 h; method in brief: as §1
Staphylococcus aureus [43] = test: Antimicrobial activity against linezolid-susceptible Staphylococcus aureus NRS384 infected in THP1 cells after 24 hrs; type: functional, organism-based; conditions: NRS384, THP-1, 24 h; method in brief: as §1
Staphylococcus aureus [44] = test: Bacteriostatic activity against linezolid-susceptible Staphylococcus aureus ATCC 25923 infected in THP1 cells after 24 hrs; type: functional, THP-1; method in brief: as §2
Staphylococcus aureus [45] = test: Antimicrobial activity against linezolid-susceptible Staphylococcus aureus NRS18 infected in THP1 cells after 24 hrs; type: functional, organism-based; conditions: NRS18, THP-1, 24 h; method in brief: as §1
Staphylococcus aureus [46] = test: Antimicrobial activity against linezolid resistant methicillin-susceptible Staphylococcus aureus SA040L after 24 hrs; type: functional

Q: How did the MIC (Staphylococcus aureus [1]) turn out when `CC(=O)NC[C@H]1CN(c2ccc(N3CCOCC3)c(F)c2)C(=O)O1` [LINEZOLID] was run?
A: 16 µg/mL (≈ 47.4 µM)

Q: And the EC50 (Staphylococcus aureus [2])?
A: 0.47 µg/mL (≈ 1.39 µM)

Q: What about the Activity (Staphylococcus aureus [3]) of the same molecule?
A: 1.59 mg/L

Q: What about the Activity (Legionella pneumophila [4]) of the same molecule?
A: 5.14 mg/L

Q: What about the Activity (Staphylococcus aureus [5]) of the same molecule?
A: 4.55 mg/L

Q: And the EC50 (Staphylococcus aureus [6])?
A: 0.35 µg/mL (≈ 1.04 µM)

Q: And the MIC (Staphylococcus aureus [7])?
A: 1 µg/mL (≈ 2.96 µM)

Q: What about the EC50 (Staphylococcus aureus [8]) of the same molecule?
A: 0.63 µg/mL (≈ 1.87 µM)

Q: And the Activity (Staphylococcus aureus [9])?
A: 2.95 mg/L

Q: What about the log10cfu (Staphylococcus aureus [10]) of the same molecule?
A: -0.42

Q: What about the log10cfu (Staphylococcus aureus [11]) of the same molecule?
A: -0.69

Q: What about the Activity (Staphylococcus aureus [12]) of the same molecule?
A: 1.09 mg/L

Q: And the Activity (Listeria monocytogenes [13])?
A: 5.47 mg/L

Q: What about the Activity (Staphylococcus aureus [14]) of the same molecule?
A: 2.3 mg/L

Q: And the log10cfu (Staphylococcus aureus [15])?
A: -0.41

Q: And the EC50 (Listeria monocytogenes [16])?
A: 0.62 µg/mL (≈ 1.84 µM)

Q: And the log10cfu (Staphylococcus aureus [17])?
A: -0.91

Q: What about the Activity (Staphylococcus aureus [18]) of the same molecule?
A: 2.26 mg/L

Q: And the Activity [19]?
A: 0.49 mg/L

Q: And the EC50 (Staphylococcus aureus [20])?
A: 0.7 µg/mL (≈ 2.07 µM)

Q: And the Activity (Staphylococcus aureus [21])?
A: 2.77 mg/L

Q: And the Activity (Staphylococcus aureus [22])?
A: >100 mg/L

Q: What about the log10cfu (Staphylococcus aureus [23]) of the same molecule?
A: -0.37

Q: What about the log10cfu (Staphylococcus aureus [24]) of the same molecule?
A: 0.27

Q: And the MIC [25]?
A: 1 µg/mL (≈ 2.96 µM)

Q: What about the EC50 (Staphylococcus aureus [26]) of the same molecule?
A: 2.78 µg/mL (≈ 8.24 µM)

Q: What about the EC50 (Staphylococcus aureus [27]) of the same molecule?
A: 0.63 µg/mL (≈ 1.87 µM)

Q: And the MIC (Listeria monocytogenes [28])?
A: 1 µg/mL (≈ 2.96 µM)

Q: And the EC50 (Staphylococcus aureus [29])?
A: 0.7 µg/mL (≈ 2.07 µM)

Q: And the Activity (Staphylococcus aureus [30])?
A: 4.27 mg/L

Q: What about the log10cfu (Staphylococcus aureus [31]) of the same molecule?
A: -0.69

Q: What about the EC50 (Legionella pneumophila [32]) of the same molecule?
A: 8.45 µg/mL (≈ 25 µM)

Q: And the Activity (Staphylococcus aureus [33])?
A: 10.15 mg/L

Q: What about the MIC (Staphylococcus aureus [34]) of the same molecule?
A: 1 µg/mL (≈ 2.96 µM)

Q: What about the EC50 (Staphylococcus aureus [35]) of the same molecule?
A: 0.63 µg/mL (≈ 1.87 µM)

Q: What about the MIC (Staphylococcus aureus [36]) of the same molecule?
A: 1 µg/mL (≈ 2.96 µM)

Q: And the Activity (Staphylococcus aureus [37])?
A: 4.55 mg/L

Q: What about the EC50 (Staphylococcus aureus [38]) of the same molecule?
A: 0.18 µg/mL (≈ 0.534 µM)

Q: What about the MIC (Legionella pneumophila [39]) of the same molecule?
A: 4 µg/mL (≈ 11.9 µM)

Q: What about the log10cfu (Staphylococcus aureus [40]) of the same molecule?
A: -0.39

Q: And the EC50 [41]?
A: 2.99 µg/mL (≈ 8.86 µM)

Q: And the EC50 (Staphylococcus aureus [42])?
A: 0.29 µg/mL (≈ 0.86 µM)

Q: And the EC50 (Staphylococcus aureus [43])?
A: 0.4 µg/mL (≈ 1.19 µM)

Q: And the Activity (Staphylococcus aureus [44])?
A: 4.27 mg/L

Q: And the EC50 (Staphylococcus aureus [45])?
A: 0.84 µg/mL (≈ 2.49 µM)

Q: And the MIC (Staphylococcus aureus [46])?
A: 16 µg/mL (≈ 47.4 µM)
